The values below come from article PMC8265689 (Journal of the American Chemical Society, 2021).

Data set [1] has as its system DU-145 cells. In words: DU-145 viability. Type of data set: cell-based, human. Conditions: 5 μM, vinblastine 0–5 nM, blue light, Figure 7C. An outline of the steps:
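DU-145 cells (7000/well) were grown overnight, then given test compound (5 μM, 1% DMSO) in octuplicate for 1 h at 37 °C. Medium was replaced with vinblastine (5 nM; 2.5 or 5 nM in one set) or vehicle. Plates received blue LED light (460–470 nm, 20 min, 56 J/cm²) or were kept dark, then 72 h. MTT read at 570 nm, blank-normalized, as percent of vehicle control.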

The test system of data set [2] is DU-145 cells. The data set can be described thus: Chou–Talalay synergy determination with vinblastine. Conditions: light conditions. Type of data set: cell-based, human. Put shortly: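 DU-145 cells (7000/well, DMEM with 10% FBS and penicillin/streptomycin) were grown overnight (16 h, 37 °C, 5% CO₂). They were pretreated 1 h with test compound (10–1 μM) or vehicle (1% DMSO), then switched to vinblastine (10–0.5 nM) or vehicle, in quadruplicate. Blue light 460–470 nm for 20 min, then 72 h. MTT read at 570 nm, blank-subtracted, as percent effect. Chou–Talalay EC50 and CI computed per combination.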

For data set [3] the following is noted: in MeOH, used as standard; cited from earlier work.

On to “[Ru(tpy)(Me2dppn)(py)](PF6)2 [Compound 27, reference compound]”, for which, in data set [1], the “synergy with vinblastine (viability)” value is recorded as “does not”. Also, the “synergism with vinblastine (Chou–Talalay)” value in data set [2] is “weaker synergism”.

For `[Ru+2].c1ccc(-c2ccccn2)nc1.c1ccc(-c2ccccn2)nc1.c1ccc(-c2ccccn2)nc1` [[Ru(bpy)3]^2+], the “Quantum yield of singlet oxygen production (ΦΔ)” value in data set [3] was 0.81.
